ChEMBL document CHEMBL2021847, “Identification of fused-ring alkanoic acids with improved pharmacokinetic profiles that act as G protein-coupled receptor 40/free fatty acid receptor 1 agonists” (J Med Chem, 2012)
Activity calls are given as the source filed them. No cut-off for these calls is given here.

Assays:
[1] = target: T1, Free fatty acid receptor 1 (Homo sapiens, UniProt O14842); experiment: Agonist activity at human […] receptor expressed in CHO cells assessed as increase in intracellular calcium concentration after 90 secs by FLIPR assay in presence of 0.1% BSA; type: functional, cell-based
T1 sequence (O14842 whole entry): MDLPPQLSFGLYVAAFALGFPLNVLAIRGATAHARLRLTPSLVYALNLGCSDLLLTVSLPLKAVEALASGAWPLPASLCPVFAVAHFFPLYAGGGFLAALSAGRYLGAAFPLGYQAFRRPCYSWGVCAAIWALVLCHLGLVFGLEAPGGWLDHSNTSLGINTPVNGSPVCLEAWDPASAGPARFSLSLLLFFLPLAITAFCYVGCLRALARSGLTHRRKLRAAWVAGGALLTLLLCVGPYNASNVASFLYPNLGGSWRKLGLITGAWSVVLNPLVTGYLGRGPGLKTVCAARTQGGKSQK
In short: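 CHO dhfr cells stably expressing human GPR40/FFA1 (NM_005303) plated and held overnight at 37 °C in 5% CO2. Loaded 60 min at 37 °C with Fluo 4-AM 2.5 μg/mL, probenecid 2.5 mmol/L and 0.1% fatty acid-free BSA. Compounds added over a concentration range, Ca2+ rise followed 90 s. Response scaled between vehicle (0%) and 10 μM γ-linolenic acid (100%).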

[2] = target: Free fatty acid receptor 1 (Rattus norvegicus, UniProt Q8K3T4); experiment: Displacement of 3-[4-({2',6'-dimethyl-6-[(4-[3H])-phenylmethoxy]biphenyl-3-yl}methoxy)phenyl] propanoic acid from rat GPR40 receptor expressed in CHO cells after 90 mins by scintillation counting in presence of 0.2% BSA; type: cell-based
Sequence of Free fatty acid receptor 1 (Rattus norvegicus, UniProt Q8K3T4) (Q8K3T4 whole entry): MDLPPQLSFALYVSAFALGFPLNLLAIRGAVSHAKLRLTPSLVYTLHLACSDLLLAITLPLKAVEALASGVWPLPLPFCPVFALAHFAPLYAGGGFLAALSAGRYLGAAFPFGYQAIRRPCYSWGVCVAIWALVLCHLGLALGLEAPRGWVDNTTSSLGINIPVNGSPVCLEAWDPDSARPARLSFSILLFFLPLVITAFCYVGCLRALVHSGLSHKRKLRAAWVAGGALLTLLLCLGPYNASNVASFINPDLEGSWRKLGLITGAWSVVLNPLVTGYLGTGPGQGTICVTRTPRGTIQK
In short: (§1)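 Membranes from CHO lines stably expressing human or rat GPR40/FFA1, in Tris-HCl pH 7.5 with EDTA, protease inhibitors, 0.05% CHAPS and 0.2% fatty acid-free BSA. Tritiated ligand at 2 or 6 nmol/L with graded test compound, 90 min at room temperature. Filter harvest, scintillation counting. Nonspecific binding with 10 μmol/L unlabeled ligand. IC50 by nonlinear regression, Ki via Cheng–Prusoff with measured Kd. Averages of n = 2 or 3.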

[3] = target: T1, Free fatty acid receptor 1; experiment: Displacement of 3-[4-({2',6'-dimethyl-6-[(4-[3H])-phenylmethoxy]biphenyl-3-yl}methoxy)phenyl] propanoic acid from human GPR40 receptor expressed in CHO cells after 90 mins by scintillation counting in presence of 0.2% BSA; type: cell-based; in short: as §1
[4] = Octanol-water partition coefficient, log D of the compound at pH 7.4 by reverse-phase liquid chromatography; type: physicochemical
Rattus norvegicus [5] = experiment: Antidiabetic activity in Wistar fatty rat assessed as decrease in plasma glucose level at 1 to 10 mg/kg, po administered as single dose 1 hr prior to glucose challenge measured after 120 mins by OGTT; type: functional, organism-based
In short: (§2)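 Female Wistar fatty rats aged 17−19 weeks, fasted overnight. Dosed orally in 0.5% methylcellulose (vehicle control), then given oral glucose 1 g/kg 1 h later. Tail-vein blood taken pre-dose, at 0, and at 10, 30, 60 and 120 min. Glucose by autoanalyzer, insulin by RIA. Glucose AUC0−120 min and incremental insulin AUC0−120 min calculated. n = 6, one-tailed Williams test versus vehicle.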

Rattus norvegicus [6] = experiment: Antidiabetic activity in po dosed Wistar fatty rat assessed as increase in plasma insulin level administered as single dose 1 hr prior to glucose challenge measured after 120 mins by OGTT; type: functional; conditions: read-out: MED; in short: as §2
Rattus norvegicus [7] = experiment: Antidiabetic activity in Wistar fatty rat assessed as increase in plasma insulin level at 1 to 10 mg/kg, po administered as single dose 1 hr prior to glucose challenge measured after 120 mins by OGTT; type: functional, organism-based; in short: as §2
Rattus norvegicus [8] = experiment: Antidiabetic activity in Wistar fatty rat assessed as increase in plasma insulin level at 10 mg/kg, po administered as single dose 4 hrs prior to glucose challenge measured after 120 mins by OGTT; type: functional, organism-based; design: dose 10 mg/kg
In short: (§3)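 Female Wistar fatty rats aged 17−19 weeks, fasted overnight. Given compound orally (10 mg/kg) or vehicle (0.5% methylcellulose), with oral glucose 1 g/kg 4 h later. Tail-vein sampling pre-dose, at 0, and at 10–120 min. Glucose by autoanalyzer, insulin by RIA.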

Rattus norvegicus [9] = experiment: Antidiabetic activity in Wistar fatty rat assessed as decrease in plasma glucose level at 10 mg/kg, po administered as single dose 4 hrs prior to glucose challenge measured after 120 mins by OGTT; type: functional, organism-based; design: dose 10 mg/kg; in short: as §3
Rattus norvegicus [10] = experiment: Antidiabetic activity in po dosed Wistar fatty rat assessed as decrease in plasma glucose level administered as single dose 1 hr prior to glucose challenge measured after 120 mins by OGTT; type: functional; conditions: read-out: MED; in short: as §2
[11] = target: T1, Free fatty acid receptor 1; experiment: Agonist activity at human […] receptor expressed in CHO cells assessed as increase in intracellular calcium concentration at 1 uM after 90 secs by FLIPR assay in presence of 0.1% BSA relative to control; type: functional, cell-based
In short: (§4)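 CHO dhfr cells stably expressing human GPR40/FFA1 (NM_005303) plated, incubated overnight at 37 °C in 5% CO2. Loaded 60 min at 37 °C with Fluo 4-AM (2.5 μg/mL), probenecid (2.5 mmol/L), 0.1% fatty acid-free BSA. Ca2+ rise monitored by FLIPR for 90 s after compound addition. Response expressed as % of 10 μM γ-linolenic acid response, vehicle-corrected.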

[12] = target: T1, Free fatty acid receptor 1; experiment: Agonist activity at human […] receptor expressed in CHO cells assessed as increase in intracellular calcium concentration at 10 uM after 90 secs by FLIPR assay in presence of 0.1% BSA relative to control; type: functional, cell-based; in short: as §4

Row | SMILES | EC50 [1] [nM] | Ki [2] [nM] | Ki [3] [nM] | chromatographic logD [4] | further results
1 | Cc1ccc2ccccc2c1-c1cccc(COc2ccc3c(c2)OCC3CC(=O)O)c1 (centres undefined) | 21 | 470 | 41 | 4.33 | –
2 | O=C(O)CC1COc2cc(OCc3cccc(-c4csc5ccccc45)c3)ccc21 (centres undefined) | 39 | > 10000 | 290 | 3.99 | –
3 | CCOCCOc1cc(C)c(-c2cccc(COc3ccc4c(c3)CCC(CC(=O)O)C4)c2)c(C)c1 (centres undefined) | 510 | > 10000 | 2100 | 4.67 | –
4 | CCOCCOc1cc(C)c(-c2cccc(COc3ccc4c(c3)OCC4CC(=O)O)c2)c(C)c1 (centres undefined) | – | 200 | – | 3.83 | Activity (Rattus norvegicus [5]): Active; minimal effective dose (Rattus norvegicus [6]): 10 mg/kg; Activity (Rattus norvegicus [7]): Active; Activity (Rattus norvegicus [8]): Active; Activity (Rattus norvegicus [9]): Active; minimal effective dose (Rattus norvegicus [10]): 10 mg/kg
5 | Cc1cccc(C)c1-c1cccc(COc2ccc3c(c2)OCC3CC(=O)O)c1 (centres undefined) | 27 | – | – | 3.88 | –
6 | CCOCCOc1cc(C)c(-c2cccc(COc3ccc4c(c3)CC(CC(=O)O)C4)c2)c(C)c1 (centres undefined) | 84 | > 10000 | 270 | 4.39 | –
7 | Cc1cccc(C)c1-c1cccc(COc2ccc3c(ccn3CC(=O)O)c2)c1 | – | > 10000 | > 10000 | 3.93 | Efficacy [11]: 2%; Efficacy [12]: 101%
8 | Cc1cccc(C)c1-c1cccc(COc2ccc3c(n2)CCC3CC(=O)O)c1 (centres undefined) | 570 | > 10000 | > 10000 | 3.88 | –
9 | Cc1ccc(-c2cccc(COc3ccc4c(c3)OCC4CC(=O)O)c2)c(C)c1 (centres undefined) | 29 | 1600 | 57 | 4.15 | –
10 | Cc1cccc(C)c1-c1cccc(COc2ccc3c(c2)CC3CC(=O)O)c1 (centres undefined) | 69 | > 10000 | 1200 | 4.12 | –
11 | CCOCCOc1cc(C)c(-c2cccc(COc3ccc4c(c3)CC(C(=O)O)C4)c2)c(C)c1 (centres undefined) | 960 | > 10000 | > 10000 | 4.11 | –
12 | O=C(O)CC1COc2cc(OCc3cccc(-c4ccc5sccc5c4)c3)ccc21 (centres undefined) | 180 | > 10000 | 570 | 3.97 | –
13 | Cc1cccc(C)c1-c1cc(COc2ccc3c(c2)OCC3CC(=O)O)ccc1OCc1ccccc1 (centres undefined) | 10 | 170 | 6.9 | 4.53 | –
14 | CCOCCOc1cc(C)c(-c2cccc(COc3ccc4c(c3)COC4CC(=O)O)c2)c(C)c1 (centres undefined) | 91 | 67 | 390 | 3.61 | –
15 | Cc1cccc(C)c1-c1cccc(COc2ccc3c(c2)OCCC(C(=O)O)C3)c1 (centres undefined) | 70 | – | – | 4.05 | –
16 | CCOCCOc1cc(C)c(-c2cccc(COc3ccc4c(c3)CCC(C(=O)O)C4)c2)c(C)c1 (centres undefined) | 140 | > 10000 | 280 | 4.33 | –
17 | Cc1cc(OCc2ccccc2)cc(C)c1-c1cccc(COc2ccc3c(c2)OCC3CC(=O)O)c1 (centres undefined) | 28 | 100 | 18 | 5.03 | –
18 | Cc1cc(C)c(-c2cccc(COc3ccc4c(c3)OCC4CC(=O)O)c2)c(C)c1 (centres undefined) | 33 | 130 | 36 | 4.47 | –
19 | Cc1cccc(C)c1-c1cccc(COc2ccc3c(c2)CCCC3CC(=O)O)c1 (centres undefined) | 27 | – | – | 4.7 | –
20 | CCOCCOc1cc(C)c(-c2cccc(CNc3ccc4c(c3)OCC4CC(=O)O)c2)c(C)c1 (centres undefined) | 48 | 110 | 43 | 3.13 | –
21 | Cc1cccc(C)c1-c1cccc(COc2ccc3c(c2)CCCCC3CC(=O)O)c1 (centres undefined) | 940 | – | – | 5.02 | –
22 | COc1ccc(COc2ccc3c(c2)OCC3CC(=O)O)cc1-c1c(C)cccc1C (centres undefined) | 24 | 1600 | 130 | 3.31 | –
23 | Cc1cccc(C)c1-c1cccc(COc2ccc3c(c2)CCC3CC(=O)O)c1 (centres undefined) | 33 | – | – | 4.4 | –
24 | CCOCCOc1cc(C)c(-c2cccc(COc3ccc4c(c3)CC(=O)N4CC(=O)O)c2)c(C)c1 | – | > 10000 | > 10000 | 3.41 | Efficacy [11]: 2%; Efficacy [12]: 59%
25 | Cc1cccc(C)c1-c1cccc(COc2ccc3c(CC(=O)O)coc3c2)c1 | 4900 | – | – | 4.04 | –
